In general, pIC50 refers to the IC50 on a negative log10 scale, so that one unit is a factor of ten. What is called inhibition is the share of the control response that was lost under treatment.

pIC50: −log10 of the molar value. The source made the active and inactive calls. The calls are words filed in the database; no cut-off is given here.

Data set [1] concerns the target Protein arginine N-methyltransferase 6 (Homo sapiens, UniProt Q96LA8). The data set is described as follows: Inhibition of human PRMT6 using [3H]SAM as donor and [3H]methylated biotin-labeled peptide as substrate by scintillation proximity assay. In a few lines: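 Compound titrated into the reaction; 1 h enzyme–compound preincubation stated for PRMT6. Methylated peptide captured on streptavidin/scintillant-coated plates and counted (cpm). IC50 from concentration–response, triplicate, mean ± SD.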
On the technique in general: Scintillation proximity formats need no separation of bound from free tracer.

Data set [2] has as its target T1, Histone-arginine methyltransferase CARM1 (Homo sapiens) (UniProt Q86X55).
T1 sequence (whole entry): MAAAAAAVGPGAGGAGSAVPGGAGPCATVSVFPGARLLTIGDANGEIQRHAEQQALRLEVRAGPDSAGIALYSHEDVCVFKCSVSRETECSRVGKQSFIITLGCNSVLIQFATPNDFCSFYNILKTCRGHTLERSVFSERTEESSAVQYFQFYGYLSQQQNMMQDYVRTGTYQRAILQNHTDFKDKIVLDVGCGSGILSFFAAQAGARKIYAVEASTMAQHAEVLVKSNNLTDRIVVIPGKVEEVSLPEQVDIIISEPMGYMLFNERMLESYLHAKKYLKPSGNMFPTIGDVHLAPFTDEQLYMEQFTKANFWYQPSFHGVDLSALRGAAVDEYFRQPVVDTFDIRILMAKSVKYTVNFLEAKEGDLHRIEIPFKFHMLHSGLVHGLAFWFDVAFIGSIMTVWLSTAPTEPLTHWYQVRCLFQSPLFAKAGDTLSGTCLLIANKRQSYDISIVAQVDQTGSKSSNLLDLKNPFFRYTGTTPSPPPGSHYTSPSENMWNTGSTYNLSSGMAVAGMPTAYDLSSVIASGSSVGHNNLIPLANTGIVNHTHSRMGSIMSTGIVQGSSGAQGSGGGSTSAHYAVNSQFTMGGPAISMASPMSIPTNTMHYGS
The experiment in a line: Covalent binding affinity to human PRMT4 assessed as covalent adduct. formation at 300 uM pre-incubated for 1 hr by mass spectrometry. Put shortly:
(§1)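 PRMT protein at 15 μM was incubated 1 h at room temperature with a 20-fold molar excess of inhibitor (300 μM). The reaction was quenched with 0.1% aqueous TFA, separated by HPLC (5–95% acetonitrile in water) and analysed by ESI time-of-flight LC/MS for protein–ligand adduct mass.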

Data set [3] concerns the target T2, Protein arginine N-methyltransferase 8 (Homo sapiens, UniProt Q9NR22). The data set is described as follows: Covalent binding affinity to human PRMT8 assessed as covalent adduct. formation at 300 uM pre-incubated for 1 hr by mass spectrometry. In a few lines: as §1
For a further data set, the species on record is Homo sapiens. The data set is described as follows: Selectivity index, ratio of IC50 for human PRMT3 to IC50 for human PRMT6.
In a further data set the test system is PNT2. The experiment in a line: Toxicity in human PNT2 cells assessed as reduction in cell viability up to 20 uM incubated for 3 days by CCK8 assay. Conditions: pnt2, 72 h. The class given is cell-based. Put shortly:
(§2)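 Cells seeded 1×10^4 per well in triplicate, treated after 24 h with serial dilutions from 20 μM for 3 days; CCK-8 (WST-8) added, 4 h at 37 °C, absorbance at 450 nm; mean ± SD of three replicate experiments.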
A general note: Tetrazolium dyes change colour on reduction, which living cells bring about.

A further data set deals with HEK-293T. The experiment in a line: Toxicity in HEK293T cells assessed as reduction in cell viability up to 20 uM incubated for 3 days by CCK8 assay. The class given is cell-based. Conditions: human, 72 h. In a few lines: as §2
Data set [4] addresses T1, Histone-arginine methyltransferase CARM1 (Homo sapiens). The experiment in a line: Inhibition of PRMT4 (unknown origin) assessed as reduction in incorporation of [3H]-labeled methyl group into biotinylated substrate using [3H-SAM] at 10 uM incubated for 1 hr by scintillation proximity assay. Put shortly: (§3)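 Panel of 33 methyltransferases (22 PKMTs, 3 DNMTs, 8 PRMTs), each tested at 10 and 50 μM compound. Activity was read as ³H-methyl transfer from ³H-SAM in a radiometric assay done as previously described.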

Data set [5] has as its target T2, Protein arginine N-methyltransferase 8. The experiment in a line: Inhibition of PRMT8 (unknown origin) assessed as reduction in incorporation of [3H]-labeled methyl group into biotinylated substrate using [3H-SAM] at 10 uM incubated for 1 hr by scintillation proximity assay. Put shortly:
as §3

Data set [6] deals with Histone-lysine N-methyltransferase EHMT2 (Homo sapiens) (UniProt Q96KQ7). The experiment in a line: Inhibition of G9a (unknown origin) assessed as reduction in incorporation of [3H]-labeled methyl group into biotinylated substrate using [3H-SAM] at 10 uM incubated for 1 hr by scintillation proximity assay. In a few lines: as §3
Histone-lysine N-methyltransferase EHMT2 (Homo sapiens), sequence (Q96KQ7 whole entry): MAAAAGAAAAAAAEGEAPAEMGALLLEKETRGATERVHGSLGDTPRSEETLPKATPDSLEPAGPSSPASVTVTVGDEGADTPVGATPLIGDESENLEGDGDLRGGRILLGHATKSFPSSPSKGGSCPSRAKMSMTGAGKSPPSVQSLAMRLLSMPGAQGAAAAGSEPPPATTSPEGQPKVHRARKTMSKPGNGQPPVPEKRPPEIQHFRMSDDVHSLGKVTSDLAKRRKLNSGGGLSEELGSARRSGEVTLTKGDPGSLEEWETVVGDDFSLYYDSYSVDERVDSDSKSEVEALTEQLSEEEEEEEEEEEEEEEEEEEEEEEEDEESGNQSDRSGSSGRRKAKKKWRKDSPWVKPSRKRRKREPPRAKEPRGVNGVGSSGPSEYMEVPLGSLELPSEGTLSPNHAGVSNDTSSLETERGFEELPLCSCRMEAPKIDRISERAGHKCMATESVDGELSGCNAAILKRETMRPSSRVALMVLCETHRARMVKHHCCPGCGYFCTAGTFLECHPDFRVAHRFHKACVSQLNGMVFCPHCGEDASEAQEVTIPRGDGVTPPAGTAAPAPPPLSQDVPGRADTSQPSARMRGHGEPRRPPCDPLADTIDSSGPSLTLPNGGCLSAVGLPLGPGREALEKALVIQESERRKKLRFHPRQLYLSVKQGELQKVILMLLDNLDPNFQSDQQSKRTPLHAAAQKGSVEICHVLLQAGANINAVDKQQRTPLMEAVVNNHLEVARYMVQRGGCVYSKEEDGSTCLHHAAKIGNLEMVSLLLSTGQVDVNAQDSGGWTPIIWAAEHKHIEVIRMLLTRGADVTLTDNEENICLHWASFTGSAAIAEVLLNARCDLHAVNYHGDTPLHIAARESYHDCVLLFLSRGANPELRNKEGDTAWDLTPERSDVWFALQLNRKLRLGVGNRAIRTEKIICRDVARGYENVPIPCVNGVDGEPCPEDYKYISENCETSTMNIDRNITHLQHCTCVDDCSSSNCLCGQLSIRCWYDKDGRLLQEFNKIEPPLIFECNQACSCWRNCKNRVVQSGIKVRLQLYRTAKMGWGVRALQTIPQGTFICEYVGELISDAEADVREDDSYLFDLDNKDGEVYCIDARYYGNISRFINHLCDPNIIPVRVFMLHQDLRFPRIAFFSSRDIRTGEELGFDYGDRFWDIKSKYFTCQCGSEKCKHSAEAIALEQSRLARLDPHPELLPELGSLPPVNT
The target in data set [7] is Histone-lysine N-methyltransferase EHMT1 (Homo sapiens) (UniProt Q9H9B1). The data set is described as follows: Inhibition of GLP (unknown origin) assessed as reduction in incorporation of [3H]-labeled methyl group into biotinylated substrate using [3H-SAM] at 10 uM incubated for 1 hr by scintillation proximity assay. Put shortly:
as §3

Data set [8] deals with Histone-lysine N-methyltransferase PRDM9 (Homo sapiens) (UniProt Q9NQV7). The experiment in a line: Inhibition of PRDM9 (unknown origin) assessed as reduction in incorporation of [3H]-labeled methyl group into biotinylated substrate using [3H-SAM] at 10 uM incubated for 1 hr by scintillation proximity assay. Put shortly:
as §3

Data set [9] has as its target Histone-lysine N-methyltransferase SETD7 (Homo sapiens) (UniProt Q8WTS6). The experiment in a line: Inhibition of SETD7 (unknown origin) assessed as reduction in incorporation of [3H]-labeled methyl group into biotinylated substrate using [3H-SAM] at 10 uM incubated for 1 hr by scintillation proximity assay. Put shortly:
as §3

For data set [10], the target named is Histone-lysine N-methyltransferase 2C (Homo sapiens) (UniProt Q8NEZ4). The experiment in a line: Inhibition of MLL3 (unknown origin) assessed as reduction in incorporation of [3H]-labeled methyl group into biotinylated substrate using [3H-SAM] at 10 uM incubated for 1 hr by scintillation proximity assay. Put shortly: as §3
In data set [11] the target is N-lysine methyltransferase SMYD2 (Homo sapiens) (UniProt Q9NRG4). The data set is described as follows: Inhibition of SMYD2 (unknown origin) assessed as reduction in incorporation of [3H]-labeled methyl group into biotinylated substrate using [3H-SAM] at 10 uM incubated for 1 hr by scintillation proximity assay. Put shortly:
as §3

Data set [12] deals with Histone-lysine N-methyltransferase SMYD3 (Homo sapiens) (UniProt Q9H7B4). The data set is described as follows: Inhibition of SMYD3 (unknown origin) assessed as reduction in incorporation of [3H]-labeled methyl group into biotinylated substrate using [3H-SAM] at 10 uM incubated for 1 hr by scintillation proximity assay. Put shortly:
as §3

The target of data set [13] is RNA 5'-monophosphate methyltransferase (Homo sapiens) (UniProt Q7Z5W3). The data set is described as follows: Inhibition of BCDIN3D (unknown origin) assessed as reduction in incorporation of [3H]-labeled methyl group into biotinylated substrate using [3H-SAM] at 10 uM incubated for 1 hr by scintillation proximity assay.
RNA 5'-monophosphate methyltransferase (Homo sapiens), sequence (Q7Z5W3 whole entry): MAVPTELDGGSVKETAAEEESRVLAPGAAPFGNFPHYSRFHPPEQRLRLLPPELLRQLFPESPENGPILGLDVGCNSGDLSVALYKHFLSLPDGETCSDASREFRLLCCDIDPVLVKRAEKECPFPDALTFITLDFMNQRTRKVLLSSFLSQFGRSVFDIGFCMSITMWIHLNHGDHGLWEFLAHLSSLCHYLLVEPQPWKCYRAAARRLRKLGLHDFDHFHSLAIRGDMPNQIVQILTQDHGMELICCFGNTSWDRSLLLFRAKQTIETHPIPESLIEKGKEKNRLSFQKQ
In data set [14] the target is Histone-lysine N-methyltransferase NSD3 (Homo sapiens) (UniProt Q9BZ95). The data set is described as follows: Inhibition of NSD3 (unknown origin) at 10 uM using [3H-SAM] and nucleosome as substrate incubated for 1 hr by scintillation proximity assay. Put shortly:
as §3

In data set [15] the target is Histone-lysine N-methyltransferase, H3 lysine-79 specific (Homo sapiens) (UniProt Q8TEK3). The experiment in a line: Inhibition of DOT1L (unknown origin) at 10 uM using [3H-SAM] and nucleosome as substrate incubated for 1 hr by scintillation proximity assay. Put shortly:
as §3

Data set [16] addresses Histone-lysine N-methyltransferase SETD7 (Homo sapiens) (UniProt Q8WTS6). The experiment in a line: Inhibition of SETD7 (unknown origin) at 50 uM assessed as reduction in incorporation of [3H]-labeled methyl group into biotinylated substrate using [3H-SAM] at 50 uM incubated for 1 hr by scintillation proximity assay relative to control. In a few lines: as §3

Protein arginine N-methyltransferase 6, sequence (Q96LA8 whole entry): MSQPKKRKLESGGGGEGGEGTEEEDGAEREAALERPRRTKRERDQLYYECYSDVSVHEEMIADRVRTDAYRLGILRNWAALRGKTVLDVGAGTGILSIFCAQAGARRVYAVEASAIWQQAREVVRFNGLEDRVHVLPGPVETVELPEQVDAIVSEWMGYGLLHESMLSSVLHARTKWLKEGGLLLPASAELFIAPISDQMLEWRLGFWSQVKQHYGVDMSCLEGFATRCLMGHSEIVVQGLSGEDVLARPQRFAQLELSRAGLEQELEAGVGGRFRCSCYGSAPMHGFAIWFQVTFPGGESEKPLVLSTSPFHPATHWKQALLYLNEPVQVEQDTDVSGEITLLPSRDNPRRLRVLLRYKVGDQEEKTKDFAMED
T2 sequence (Q9NR22 2-394 limits assumed): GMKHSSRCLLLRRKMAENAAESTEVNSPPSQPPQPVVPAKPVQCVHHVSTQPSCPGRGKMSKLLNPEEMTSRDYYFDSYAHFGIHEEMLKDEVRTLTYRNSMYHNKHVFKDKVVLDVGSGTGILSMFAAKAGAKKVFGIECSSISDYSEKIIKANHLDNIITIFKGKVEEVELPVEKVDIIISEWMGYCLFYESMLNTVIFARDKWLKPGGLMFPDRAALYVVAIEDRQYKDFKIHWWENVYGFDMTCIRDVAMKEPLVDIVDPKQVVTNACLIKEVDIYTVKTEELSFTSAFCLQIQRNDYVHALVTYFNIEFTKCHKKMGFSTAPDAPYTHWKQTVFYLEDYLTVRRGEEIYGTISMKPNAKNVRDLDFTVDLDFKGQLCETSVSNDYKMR
Histone-lysine N-methyltransferase SETD7 (Homo sapiens), sequence (Q8WTS6 whole entry): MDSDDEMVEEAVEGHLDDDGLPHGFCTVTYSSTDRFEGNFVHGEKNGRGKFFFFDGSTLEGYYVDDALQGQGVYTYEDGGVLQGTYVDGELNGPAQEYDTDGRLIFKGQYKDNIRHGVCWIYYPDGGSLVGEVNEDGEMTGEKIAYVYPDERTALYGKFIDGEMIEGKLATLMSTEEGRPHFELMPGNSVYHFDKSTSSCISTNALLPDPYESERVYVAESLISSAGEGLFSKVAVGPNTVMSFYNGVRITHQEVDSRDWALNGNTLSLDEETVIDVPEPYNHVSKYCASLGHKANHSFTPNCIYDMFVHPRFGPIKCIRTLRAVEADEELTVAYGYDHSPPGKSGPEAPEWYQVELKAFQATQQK
N-lysine methyltransferase SMYD2 (Homo sapiens), sequence (Q9NRG4 whole entry): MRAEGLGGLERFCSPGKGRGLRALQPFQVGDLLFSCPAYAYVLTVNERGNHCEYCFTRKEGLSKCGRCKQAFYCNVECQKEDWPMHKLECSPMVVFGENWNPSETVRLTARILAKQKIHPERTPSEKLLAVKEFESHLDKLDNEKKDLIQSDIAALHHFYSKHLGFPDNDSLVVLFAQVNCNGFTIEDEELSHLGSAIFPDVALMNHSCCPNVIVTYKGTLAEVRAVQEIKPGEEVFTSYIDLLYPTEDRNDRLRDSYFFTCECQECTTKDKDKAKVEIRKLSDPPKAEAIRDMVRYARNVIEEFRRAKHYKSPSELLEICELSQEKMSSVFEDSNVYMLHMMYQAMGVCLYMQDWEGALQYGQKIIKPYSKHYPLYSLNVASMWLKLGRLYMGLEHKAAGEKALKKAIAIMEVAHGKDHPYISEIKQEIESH
Histone-lysine N-methyltransferase EHMT1 (Homo sapiens), sequence (Q9H9B1 whole entry): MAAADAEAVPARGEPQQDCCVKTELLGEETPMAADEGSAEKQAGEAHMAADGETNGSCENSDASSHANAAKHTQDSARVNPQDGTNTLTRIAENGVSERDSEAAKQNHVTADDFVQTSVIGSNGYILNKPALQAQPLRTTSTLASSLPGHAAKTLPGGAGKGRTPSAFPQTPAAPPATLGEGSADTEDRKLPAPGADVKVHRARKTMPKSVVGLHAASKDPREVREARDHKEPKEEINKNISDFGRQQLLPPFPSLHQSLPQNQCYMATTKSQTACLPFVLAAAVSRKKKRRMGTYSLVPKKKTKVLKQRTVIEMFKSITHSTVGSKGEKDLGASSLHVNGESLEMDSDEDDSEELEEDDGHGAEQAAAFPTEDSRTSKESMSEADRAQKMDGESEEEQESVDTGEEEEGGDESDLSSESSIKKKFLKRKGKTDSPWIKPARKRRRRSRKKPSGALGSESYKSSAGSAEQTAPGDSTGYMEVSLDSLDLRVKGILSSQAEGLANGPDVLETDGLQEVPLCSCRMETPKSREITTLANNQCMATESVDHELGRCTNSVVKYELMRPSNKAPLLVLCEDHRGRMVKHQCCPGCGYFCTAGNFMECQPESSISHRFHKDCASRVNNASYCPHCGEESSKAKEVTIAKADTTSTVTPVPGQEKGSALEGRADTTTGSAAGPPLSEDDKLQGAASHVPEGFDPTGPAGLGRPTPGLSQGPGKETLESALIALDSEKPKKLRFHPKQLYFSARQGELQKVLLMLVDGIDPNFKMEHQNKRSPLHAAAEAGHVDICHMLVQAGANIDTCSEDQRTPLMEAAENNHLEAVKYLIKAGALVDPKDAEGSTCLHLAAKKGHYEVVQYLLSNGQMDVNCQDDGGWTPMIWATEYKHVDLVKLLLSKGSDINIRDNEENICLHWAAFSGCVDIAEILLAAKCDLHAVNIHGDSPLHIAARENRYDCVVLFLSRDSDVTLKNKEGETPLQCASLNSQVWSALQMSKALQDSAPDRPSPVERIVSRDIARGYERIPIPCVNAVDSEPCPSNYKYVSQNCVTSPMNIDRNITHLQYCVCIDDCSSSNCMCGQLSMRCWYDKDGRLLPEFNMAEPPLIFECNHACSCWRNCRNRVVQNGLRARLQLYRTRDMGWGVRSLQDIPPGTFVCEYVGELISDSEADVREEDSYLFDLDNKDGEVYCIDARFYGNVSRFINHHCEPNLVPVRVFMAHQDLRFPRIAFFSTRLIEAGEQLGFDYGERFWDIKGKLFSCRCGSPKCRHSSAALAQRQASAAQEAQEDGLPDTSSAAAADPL
Histone-lysine N-methyltransferase SMYD3 (Homo sapiens), sequence (Q9H7B4 whole entry): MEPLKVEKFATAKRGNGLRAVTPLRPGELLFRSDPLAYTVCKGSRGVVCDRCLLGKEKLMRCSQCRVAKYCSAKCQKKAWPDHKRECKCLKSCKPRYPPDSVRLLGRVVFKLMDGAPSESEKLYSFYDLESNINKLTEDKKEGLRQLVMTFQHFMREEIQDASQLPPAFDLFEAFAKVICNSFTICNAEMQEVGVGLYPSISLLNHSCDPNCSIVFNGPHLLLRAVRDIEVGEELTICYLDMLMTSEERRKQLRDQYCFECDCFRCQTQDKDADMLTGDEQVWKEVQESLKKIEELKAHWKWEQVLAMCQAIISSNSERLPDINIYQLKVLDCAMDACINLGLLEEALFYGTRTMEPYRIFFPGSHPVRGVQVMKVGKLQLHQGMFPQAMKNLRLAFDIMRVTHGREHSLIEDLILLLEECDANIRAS

In the case of `C=CC(=O)Nc1cccc(-c2c[nH]cc2CN(C)CCN)c1`, in data set [1] (read-out: IC50), the pIC50 was 7.74. For the same compound, the IC50 in data set [1] (read-out: pIC50 (converted)) is 15.8 nM. Also, the outcome in [2] and in [3] was inactive. Moreover, the Ratio IC50 in the data set listed under Homo sapiens was 167. Moreover, the Activity result in the data set on PNT2 and in the data set on HEK-293T was “Non-Toxic” in each case. Also, the inhibition in [4] is above 90%; in [5], above 90%; in [16], above 50%. The inhibition result in data set [6], in [7], in data set [8], in [9], in data set [10] and in [11] was “inactive” in each case. Also, the inhibition result in [12], in data set [13], in data set [14] and in [15] was “inactive” throughout.

The values above are taken from ChEMBL document CHEMBL4342528, “Discovery of a First-in-Class Protein Arginine Methyltransferase 6 (PRMT6) Covalent Inhibitor” (J Med Chem, 2020).
